Bioassay records from PubChem.
Rows were chosen to be rich in hits. Some 3% of all compounds tested hit in one or more screens of this group.
5HT1a antag = blocks the human serotonin 5-HT1a receptor. P08908. CHO 5-HT1a Ga15 NFAT-bla reporter, antagonist mode. inhibition, % at 10 µM. 62,000 compounds, 0.68% hits. AID 612;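 active = inhibition above the mean of all tested compounds plus 3 SD, cut at about 43% in these data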;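 also: receptor stimulated by 5-CT agonist at 100 nM near EC80; beta-lactamase reporter measured by ratiometric fluorescence of a cleavable substrate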
5HT1E ag = 5-HT1E (human) receptor agonism; CHO 5-HT1E Ga15 NFAT-bla reporter, FRET; 0% DMSO wells, 100% control agonist wells; 65,000 compounds, 0.69% hits; AID 574; activation, % at 6 µM;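 active = activation above a set limit, the screen-wide mean activation plus 3 SD, cut at about 8.5% in these data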;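 also: 100% = positive control agonist at 1 µM giving full maximal response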
Target sequence (P28566 whole entry, looked up): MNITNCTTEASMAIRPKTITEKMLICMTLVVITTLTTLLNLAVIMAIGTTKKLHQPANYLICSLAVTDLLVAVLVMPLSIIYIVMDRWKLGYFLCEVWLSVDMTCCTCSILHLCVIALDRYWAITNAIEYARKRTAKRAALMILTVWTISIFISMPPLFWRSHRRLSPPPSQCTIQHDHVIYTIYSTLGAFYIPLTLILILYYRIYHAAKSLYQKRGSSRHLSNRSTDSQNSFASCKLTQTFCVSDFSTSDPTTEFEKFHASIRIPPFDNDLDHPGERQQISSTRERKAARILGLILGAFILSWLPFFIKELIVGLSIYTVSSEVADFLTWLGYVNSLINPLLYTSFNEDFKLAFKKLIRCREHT
S1P1 ag pot = agonists and agonism potentiators of human S1P1 receptor | P21453 | S1P1 CRE-bla cells, forskolin, beta-lactamase FRET, potentiator mode; S1P1 agonist co-added at EC20, 2 nM; 100% = saturating reference agonist, 0% = basal | activation, % at 9.5 µM | 56,000 compounds, 0.57% hits | AID 449;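 active = activation above a cutoff set at the mean activation of all tested compounds plus 3 SD, cut at about 54% in these data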;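 also: forskolin at 4 µM as EC80 and the EC20 agonist is SEW2871; 100% = SEW2871 at its EC100 plus forskolin at EC80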
S1P3 ag = agonists of human S1P3 receptor | Q99500 | S1P3 NFAT-BLA reporter cells, agonism, FRET ratio; relative to 1 µM S1P, basal subtracted | activation, % at 4.5 µM | 60,000 compounds, 0.1% hits;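 active = activation above the screen-wide mean plus 3 SD, cut at about 4.5% in these data, passing the limit was not always enough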
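Assay system: CHO cells stably expressing human S1P3, Gα16 and NFAT-β-lactamase reporter. Timing: overnight plating, 4 h compound 37 °C, 2 h substrate RT. Signal: β-lactamase FRET emission ratio 460/535 nm. Measure: percent activation versus median 1 µM S1P response, basal-subtracted, per plate. Repeats: primary screen single test, confirmation screen in triplicate.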
5HT1a ag = agonists of human 5-HT1a serotonin receptor | CHO 5-HT1a Ga15 NFAT-bla reporter, FRET ratio; 0% basal, 100% maximal reference agonist | AID 567 | 65,000 compounds, 0.56% hits | P08908 | activation, % at 10 µM;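 active = activation above the screen-wide mean activation plus 3 SD, cut at about 19% in these data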;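 also: 0% = DMSO wells and 100% = 5-CT at EC100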
HTR1E antagonist = 5-HT1E (human) receptor antagonism; CHO 5-HT1E Ga15 NFAT-bla reporter, FRET, antagonist; P28566; inhibition, % at 6 µM; 65,000 compounds, 0.99% hits;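 active = inhibition above a set limit, the mean inhibition across every tested compound plus 3 SD, cut at about 29% in these data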;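 also: signal is the 460 over 535 nm emission ratio of beta-lactamase substrate; 0% = agonist plus DMSO wells and 100% = wells without agonist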
Starred values were filed as active, the others as inactive; . = no result given.

SMILES | 5HT1a antag | 5HT1E ag | S1P1 ag pot | S1P3 ag | 5HT1a ag | HTR1E antagonist
CCOC(=O)N1CCC(NC(=O)c2cc3ccccn3n2)CC1 | -12 | 1 | -7 | -1 | -4 | 2
N#CCSc1nc2cc(C(=O)N3CCC(C(N)=O)CC3)ccc2c2nc3ccccc3n12 | 8 | -1 | -44 | 1 | -2 | 53*
Cc1cc(N2CCN(c3ccccc3)CC2)nc(-n2nc(C)cc2C)n1 | -22 | 0 | -28 | 0 | 0 | 3
COc1cc(CN2CCN(c3ccccc3F)CC2)cc(OC)c1O | 4 | 14* | . | 0 | 1 | 2
Cc1c(C(=O)COC(C)(C)C)[nH]c2ccccc12 | 8 | -1 | 21 | -1 | -2 | 0
Cc1ccccc1CS(=O)(=O)c1nnc([C@H](CC(C)C)NC(=O)OC(C)(C)C)o1 | 39 | 2 | 59 | 0 | 3 | 36*
[O-][N+]1=c2ccc(Nc3ccccc3)cc2=NC12CCCCC2 | 55* | 0 | 34 | -2 | -3 | 30*
O=C(O)C1CCCCC1C(=O)NCCc1c[nH]c2ccccc12 (stereo not drawn) | -6 | 99* | 12 | 0 | 22* | 14
N#Cc1c(N)nc(-c2ccccc2)nc1-c1ccccc1 | 23 | 0 | -16 | 0 | -1 | 30*
Cc1cc(C(=O)NCc2cccnc2)cs1 | 0 | 0 | 3 | -2 | 31* | 9
c1cc2c(cc1C1=Nn3c(nnc3C3CCCCC3)SC1)OCO2 | . | -2 | -13 | -2 | 1 | 32*
COc1ccc(C2=Nn3c(nnc3-c3cccnc3)SC2)cc1OC | . | 0 | -52 | 2 | 1 | 34*
CCOc1ccc(C2=Nn3c(nnc3-c3ccccc3OC)SC2)cc1 | . | -1 | -25 | -6 | 1 | 75*
O=C(NCc1ccco1)Nc1ccc(Br)cc1 | 32 | -1 | 32 | -1 | 0 | 13
COc1ccccc1CC(=O)N1CCN(c2cccc(C(F)(F)F)c2)CC1 | 2 | 0 | . | -1 | 2 | 4
COc1ccccc1C(=O)N1CCN(Cc2ccc3c(c2)OCO3)CC1 | . | 8.8* | -6 | -2 | -2 | 2
Cc1cc(=O)oc2cc(OCC(O)CN3CCN(c4ccccc4)CC3)ccc12 (stereo not drawn) | 46* | 1 | 11 | -1 | 10 | 2
O=C(O)CCC(=O)Nc1nnc(C(F)(F)F)s1 | -4 | -1 | 7 | -2 | -2 | 8
CC(C)(C)c1cccc(/C=N/O)c1O | . | 0 | -20 | -2 | 2 | 30*
Cc1ccc(-n2ncc3c(N4CCCC4)ncnc32)c(C)c1 | . | 0 | -11 | -3 | 0 | 13
Cc1ccc(C2=Nc3ccccc3NC(C)(c3ccc(C)o3)C2)o1 (stereo not drawn) | 49* | 17* | -1 | -1 | -1 | 21
Cn1nnc(-c2ccc(OCc3ccccc3F)cc2)n1 | -12 | 13* | . | 0 | -2 | 4
O=C(O)C1CSCN1S(=O)(=O)c1cccc2nsnc12 (stereo not drawn) | . | 9.7* | 1 | -1 | -1 | -11
O=C(NCC1CCS(=O)(=O)C1)Oc1ccccc1 (stereo not drawn) | -6 | 0 | -15 | -1 | -4 | -8
CCN1CCN(C(=O)C2c3cc(OC)c(OC)cc3C(=O)N(C)C2c2ccc(SC)cc2)CC1 (stereo not drawn) | 60* | -1 | . | . | -1 | -1
CCOc1ccc(N2C(=O)CC(N3CCN(C4CCc5ccccc5C4)CC3)C2=O)cc1 (stereo not drawn) | 9 | -1 | -7 | -2 | -3 | 4
CC(C)Cn1c(=O)c2c(nc3n2CCCN3CCc2ccccc2)n(C)c1=O | 4 | 1 | 3 | -1 | 10 | 9
CCc1nc(SCC(=O)Nc2ccc3c(c2)OCCO3)c2oc3ccccc3c2n1 | 5 | 0 | 3 | -1 | -2 | 23
COc1ccc(N2CCN(CCNC(=O)C3CCN(S(=O)(=O)c4cccs4)CC3)CC2)cc1 | -4 | -1 | 11 | -2 | 0 | -4
N#Cc1c(N)nc2c(c1-c1ccccc1)CCCC2 | 2 | 1 | -38 | 1 | -2 | 6
